Assay results: ChEMBL document CHEMBL1124384, “Deaminoteicoplanin and its derivatives. Synthesis, antibacterial activity, and binding strength to Ac-D-Ala-D-Ala” (J Med Chem, 1989)
Values after ≈ are worked out from the molar mass of the structure shown.

Columns and labels:
Staphylococcus aureus [1] = experiment: Minimal inhibitory concentration of compound against Staphylococcus aureus Tour; assay type: functional
How it was run: (§1)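 Broth MIC by 2-fold serial dilution in microtiter format, in Iso-sensitest broth, with a final inoculum of about 10⁴ cfu/mL. Plates were incubated 18–24 h at 37 °C. MIC was taken as the lowest concentration with no visible growth.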

Staphylococcus aureus [2] = experiment: Minimal inhibitory concentration of compound against Staphylococcus aureus Tour in an inoculum of 10e6 cfu/mL; assay type: functional
How it was run: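 Twofold microtiter broth dilution in Iso-sensitest broth, with the inoculum raised to 10⁶ cfu/mL. After 18–24 h at 37 °C, MIC was read as the lowest concentration giving no visible growth.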

Streptococcus pneumoniae = experiment: Minimal inhibitory concentration of compound against Streptococcus pneumoniae UC41; assay type: functional
How it was run: (§2)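 Streptococci were tested by 2-fold broth microdilution in Todd-Hewitt broth, with a final inoculum of about 10⁴ cfu/mL. After 18–24 h at 37 °C, MIC was read as the lowest concentration with no visible growth.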

Streptococcus pyogenes = experiment: Minimal inhibitory concentration of compound against Streptococcus pyogenes C203; assay type: functional; how it was run: as §2
Enterococcus faecalis = experiment: Minimal inhibitory concentration of compound against Streptococcus faecalis AACC7080; assay type: functional
How it was run: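 For S. faecalis, 2-fold dilution MIC in a microtiter system using Iso-sensitest broth and a final inoculum of about 10⁴ cfu/mL. Incubation was 18–24 h at 37 °C. The endpoint was the lowest concentration without visible growth.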

[3] = system: Staphylococcus epidermidis; experiment: Minimal inhibitory concentration of compound against […] ATCC 12228; assay type: functional
Staphylococcus aureus [4] = experiment: Minimal inhibitory concentration of compound against Staphylococcus aureus Tour determined in iso-sensitest broth supplemented with 30% bovine serum and an inoculum of 10e4 cfu/mL
[5] = Association constant for compound at 31 degree C was determined; assay type: ADME
How it was run: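 UV difference spectroscopy at 31 °C. Antibiotic at 25 μM in 10% methanol/0.02 M sodium citrate buffer, pH 5, sat in sample and reference cells (4-cm path). Ac-D-Ala-D-Ala was added from a 4 mM stock to the sample cell, with buffer added to the reference. The absorbance change was read at 282–285 nm. K_A came from Scatchard plots, with antibiotic concentration set by UV at 279 nm.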

Staphylococcus aureus [6] = experiment: Minimal inhibitory concentration of compound against Staphylococcus aureus; assay type: functional; how it was run: as §1

MIC (Staphylococcus aureus [1]) | MIC (Staphylococcus aureus [2]) | MIC (Streptococcus pneumoniae) | MIC (Streptococcus pyogenes) | MIC (Enterococcus faecalis) | MIC [3] | MIC (Staphylococcus aureus [4]) | KA [5] | MIC (Staphylococcus aureus [6]) | SMILES
0.12 µg/mL (≈ 0.0946 µM) | 0.12 µg/mL (≈ 0.0946 µM) | 0.2 µg/mL (≈ 0.158 µM) | 0.12 µg/mL (≈ 0.0946 µM) | 0.12 µg/mL (≈ 0.0946 µM) | 0.12 µg/mL (≈ 0.0946 µM) | 4 µg/mL (≈ 3.15 µM) | – | – | CN(C)CCCNC(=O)[C@H]1NC(=O)[C@H]2NC(=O)[C@H](NC(=O)[C@@H]3NC(=O)[C@H]4NC(=O)[C@@H](Cc5ccc(c(Cl)c5)Oc5cc3cc(c5O)Oc3ccc(cc3Cl)[C@H]2O)NC(=O)Cc2ccc(O)c(c2)Oc2cc(O)cc4c2)c2ccc(O)c(c2)-c2c(O)cc(O)cc21
2 µg/mL (≈ 1.29 µM) | 8 µg/mL (≈ 5.16 µM) | 4 µg/mL (≈ 2.58 µM) | 4 µg/mL (≈ 2.58 µM) | 4 µg/mL (≈ 2.58 µM) | 1 µg/mL (≈ 0.645 µM) | 16 µg/mL (≈ 10.3 µM) | – | – | CC(=O)N[C@@H]1[C@H](O[C@@H]2c3ccc(c(Cl)c3)Oc3cc4cc(c3O)Oc3ccc(cc3Cl)C[C@H]3NC(=O)Cc5ccc(O)c(c5)Oc5cc(O)cc(c5)[C@H](NC3=O)C(=O)N[C@H]4C(=O)N[C@H]3C(=O)N[C@@H]2C(=O)N[C@H](C(=O)O)c2cc(O)cc(O[C@H]4O[C@H](CO)[C@@H](O)[C@@H](O)[C@@H]4O)c2-c2cc3ccc2O)O[C@@H](CO)[C@@H](O)[C@@H]1O
2 µg/mL (≈ 1.44 µM) | 2 µg/mL (≈ 1.44 µM) | 2 µg/mL (≈ 1.44 µM) | 8 µg/mL (≈ 5.77 µM) | 8 µg/mL (≈ 5.77 µM) | 1 µg/mL (≈ 0.721 µM) | 16 µg/mL (≈ 11.5 µM) | – | – | CC(=O)N[C@@H]1[C@H](O[C@@H]2c3ccc(c(Cl)c3)Oc3cc4cc(c3O)Oc3ccc(cc3Cl)C[C@H]3NC(=O)Cc5ccc(O)c(c5)Oc5cc(O)cc(c5)[C@H](NC3=O)C(=O)N[C@H]4C(=O)N[C@H]3C(=O)N[C@@H]2C(=O)N[C@H](C(=O)O)c2cc(O)cc(O)c2-c2cc3ccc2O)O[C@@H](CO)[C@@H](O)[C@@H]1O
– | 2 µg/mL (≈ 1.07 µM) | 0.25 µg/mL (≈ 0.134 µM) | 0.12 µg/mL (≈ 0.0644 µM) | 0.5 µg/mL (≈ 0.268 µM) | 0.12 µg/mL (≈ 0.0644 µM) | 8 µg/mL (≈ 4.29 µM) | 130000 M⁻¹ | 0.5 µg/mL (≈ 0.268 µM) | CCCCCCCCCC(=O)N[C@@H]1[C@H](Oc2c3cc4cc2Oc2ccc(cc2Cl)[C@@H](O[C@@H]2O[C@@H](CO)[C@@H](O)[C@H](O)[C@@H]2NC(C)=O)[C@@H]2NC(=O)[C@H](NC(=O)[C@@H]4NC(=O)[C@H]4NC(=O)[C@@H](Cc5ccc(c(Cl)c5)O3)NC(=O)Cc3ccc(O)c(c3)Oc3cc(O)cc4c3)c3ccc(O)c(c3)-c3c(O[C@H]4O[C@H](CO)[C@@H](O)[C@@H](O)[C@@H]4O)cc(O)cc3[C@@H](C(=O)O)NC2=O)O[C@@H](CO)[C@@H](O)[C@@H]1O
0.12 µg/mL (≈ 0.0929 µM) | 0.25 µg/mL (≈ 0.193 µM) | 0.12 µg/mL (≈ 0.0929 µM) | 0.12 µg/mL (≈ 0.0929 µM) | 0.25 µg/mL (≈ 0.193 µM) | 0.12 µg/mL (≈ 0.0929 µM) | 4 µg/mL (≈ 3.1 µM) | 22000 M⁻¹ | – | O=C1Cc2ccc(O)c(c2)Oc2cc(O)cc(c2)[C@@H]2NC(=O)[C@@H](Cc3ccc(c(Cl)c3)Oc3cc4cc(c3O)Oc3ccc(cc3Cl)[C@@H](O)[C@@H]3NC(=O)[C@H](NC(=O)[C@@H]4NC2=O)c2ccc(O)c(c2)-c2c(O)cc(O)cc2[C@@H](C(=O)NC2CN4CCC2CC4)NC3=O)N1 (stereo partly drawn)
0.12 µg/mL (≈ 0.0634 µM) | 1 µg/mL (≈ 0.529 µM) | 0.12 µg/mL (≈ 0.0634 µM) | 0.12 µg/mL (≈ 0.0634 µM) | 0.25 µg/mL (≈ 0.132 µM) | 0.12 µg/mL (≈ 0.0634 µM) | 4 µg/mL (≈ 2.11 µM) | 200000 M⁻¹ | – | CCCCCCCCCC(=O)N[C@@H]1[C@H](Oc2c3cc4cc2Oc2ccc(cc2Cl)[C@@H](O[C@@H]2O[C@@H](CO)[C@@H](O)[C@H](O)[C@@H]2NC(C)=O)[C@@H]2NC(=O)[C@H](NC(=O)[C@@H]4NC(=O)[C@H]4NC(=O)[C@@H](Cc5ccc(c(Cl)c5)O3)NC(=O)Cc3ccc(O)c(c3)Oc3cc(O)cc4c3)c3ccc(O)c(c3)-c3c(O[C@H]4O[C@H](CO)[C@@H](O)[C@@H](O)[C@@H]4O)cc(O)cc3[C@@H](C(=O)N(C)C)NC2=O)O[C@@H](CO)[C@@H](O)[C@@H]1O
0.06 µg/mL (≈ 0.05 µM) | 0.12 µg/mL (≈ 0.1 µM) | 0.12 µg/mL (≈ 0.1 µM) | 0.12 µg/mL (≈ 0.1 µM) | 0.12 µg/mL (≈ 0.1 µM) | 0.016 µg/mL (≈ 0.0133 µM) | 0.25 µg/mL (≈ 0.209 µM) | 180000 M⁻¹ | – | N[C@H]1C(=O)N[C@@H]2Cc3ccc(c(Cl)c3)Oc3cc4cc(c3O)Oc3ccc(cc3Cl)[C@@H](O)[C@@H]3NC(=O)[C@H](NC(=O)[C@@H]4NC(=O)[C@@H](NC2=O)c2cc(O)cc(c2)Oc2cc1ccc2O)c1ccc(O)c(c1)-c1c(O)cc(O)cc1[C@@H](C(=O)O)NC3=O [TEICOPLANIN AGLYCON]
